Results on 10 compounds are retold here after ChEMBL document CHEMBL1269004, “Synthesis of a 6-methyl-7-deaza analogue of adenosine that potently inhibits replication of polio and dengue viruses” (J Med Chem, 2010).

For experiment [1], the system named is dengue virus type 2. Put plainly: Antiviral activity against Dengue virus type 2 in BHK-21 cells assessed as inhibition of viral replication after 24 hrs by luciferase assay. Format: functional, organism-based. The note with it: BHK-21, 24 h. Summed up:
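BHK-21 cells stably carrying a luciferase DENV2 replicon, grown in DMEM/F-12 with 10% FBS. Seeded 24 h ahead, then exposed for 24 h to a nucleoside concentration series in media with 1% DMSO. Cells PBS-washed and lysed; luciferase luminescence read on the lysate.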

Experiment [2] in a line: Cytotoxicity against human HeLaS3 cells after 7 hrs by celltiter-glo assay. Format: cell-based. To be noted: HeLa S3, 7 h. Summed up: (§1)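 HeLa S3 cells (4 × 10^3/well, plated 24 h before) exposed to a nucleoside concentration series at 37 °C, final 0.1% DMSO, for 7, 24 or 48 h. Cells PBS-washed; viability read as ATP-dependent luminescence (CellTiter-Glo) after 10 min at 22 °C. IC50 from a four-parameter fit of luminescence vs concentration.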

Experiment [3] can be described thus: Cytotoxicity against human HeLaS3 cells after 48 hrs by celltiter-glo assay. The experiment is classed as cell-based. The note with it: HeLa S3, 48 h. The essentials: as §1
Background: ATP-based viability assays read luminescence as a measure of living cells.

In experiment [4] the test system is Enterovirus C. Put plainly: Antiviral activity against Poliovirus infected in human HeLaS3 cells assessed as inhibition of viral replication treated 1 hr before infection measured after 2 days. To be noted: HeLa S3. The experiment is classed as functional, organism-based. The essentials: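 HeLa S3 cells (1 × 10^5, plated 1 day prior) pretreated 1 h at 37 °C with nucleoside in 0.1% DMSO media, then infected with 1 × 10^6 PFU PV in PBS for 15 min at room temperature. Refed with nucleoside-containing media and infected 6 h at 37 °C. Cell-associated virus released by 3 freeze-thaw cycles and titered by plaque assay on HeLa S3 under 1% agarose for 2 days, with crystal violet stain. IC50 from a four-parameter fit.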

Experiment [5] is described as follows: Cytotoxicity against human HeLaS3 cells after 24 hrs by celltiter-glo assay. The experiment is classed as cell-based. The note with it: HeLa S3, 24 h. Summed up:
as §1

Experiment [6] has as its system dengue virus type 2. Nature of the experiment: Antiviral activity against Dengue virus type 2 in Vero cells assessed as inhibition of viral replication after 6 days using neutral red dye by plaque assay. Format: functional, organism-based. The note with it: 144 h. Summed up:
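Cells infected with DENV2, then treated for 24 h at 37 °C with a concentration series in 1% DMSO media. Supernatant overlaid with 0.9% low-melting agarose in EMEM/0.5% FBS for 6 days at 37 °C, then a second agarose layer with 0.015% neutral red added overnight. Plaques counted as PFU/ml; IC50 from a four-parameter fit of titer vs concentration.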

The test system of experiment [7] is dengue virus type 2. Put plainly: Antiviral activity against Dengue virus type 2 in Vero cells assessed as inhibition of viral RNA replication […] by RT-PCR analysis. The experiment is classed as functional, organism-based.
A short description of experiment [8]: Cytotoxicity against human HeLaS3 cells at 100 uM after 24 hrs by celltiter-glo assay. Format: cell-based. The note with it: HeLa S3, 24 h. Summed up:
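HeLa S3 cells (4 × 10^3/well) treated 24 h at 37 °C in 0.1% DMSO. Viability measured as ATP luminescence (CellTiter-Glo) after PBS wash, read after 10 min at 22 °C, and reported as % viable cells.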

Experiment [9] can be described thus: Binding affinity to Poliovirus RNA-dependent RNA polymerase. Set-up: species or system Enterovirus C. To be noted: read-out: Kd(app).
In experiment [10] the test system is Enterovirus C. Put plainly: Activity at Poliovirus RNA-dependent RNA polymerase assessed as incorporation into opposite cytosine of viral RNA after 30 mins by denaturing PAGE analysis.
In experiment [11] the test system is Enterovirus C. Nature of the experiment: Activity at Poliovirus RNA-dependent RNA polymerase assessed as incorporation into opposite uracil and cytosine of viral RNA by denaturing PAGE analysis. Summed up:
(§2)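 Pre-assembled PV 3Dpol–sym/sub primer/template (32P end-labelled) complex formed for 3 min at 30 °C. Reaction at 30 °C in 50 mM HEPES pH 7.5 with 10 mM 2-mercaptoethanol, 5 mM MgCl2, 1 µM 3Dpol, 0.5 µM duplex RNA and 0.5 mM NTP, started by adding nucleotide. Stopped at 1, 5 or 10 min, run on denaturing PAGE, phosphorimaged, and expressed as % incorporation relative to the natural NTP.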

Experiment [12] concerns Enterovirus C. Nature of the experiment: Activity at Poliovirus RNA-dependent RNA polymerase assessed as incorporation into opposite adenine and guanine of viral RNA by denaturing PAGE analysis. Summed up: as §2

Active and inactive are the calls of the source. The calls are words filed in the database; no cut-off is given here.

Turning to `Cc1nccc2c1ncn2[C@@H]1O[C@H](CO)[C@@H](O)[C@H]1O`, the IC50 (in general, the concentration that inhibits the measured activity by half) in the experiment with dengue virus type 2 [1] was above 10 µM; in [2], above 100 µM; in experiment [3], above 100 µM; with Enterovirus C [4] it was above 10 µM; in experiment [5], above 100 µM.

`COC[C@H]1O[C@@H](n2ccc3c(C)ncnc32)[C@H](O)[C@@H]1O`: the IC50 was above 10 µM in the experiment with dengue virus type 2 [1]; above 100 µM in experiment [2]; above 100 µM in experiment [3]; above 10 µM in the experiment on Enterovirus C [4]; above 100 µM in experiment [5].

Take `Cc1ncnc2c1ccn2[C@@H]1O[C@H](CO)[C@@H](O)[C@H]1O`: the IC50 was 0.877 µM in the experiment on dengue virus type 2 [1]; 0.062 µM in the experiment with dengue virus type 2 [6]; 0.039 µM with dengue virus type 2 [7]; 0.986 µM in experiment [8]; above 100 µM in experiment [2]; 0.224 µM in experiment [3]. The IC50 in the experiment on Enterovirus C [4] stood at 0.011 µM.

Turning to `NC(=O)c1ncn([C@@H]2O[C@H](COP(=O)(O)OP(=O)(O)OP(=O)(O)O)[C@@H](O)[C@H]2O)n1` [RTP], the Kd in experiment [9] came out at 496 µM.

Consider `Nc1ncnc2c1ncn2[C@@H]1O[C@H](COP(=O)(O)OP(=O)(O)OP(=O)(O)O)[C@@H](O)[C@H]1O` [ADENOSINE TRIPHOSPHATE], for which the Kd in experiment [9] is 134 µM.

Take `Nc1ncnc2c1ccn2[C@@H]1O[C@H](CO)[C@@H](O)[C@H]1O` [TUBERCIDIN]: the IC50 in [2] is 1.44 µM; in experiment [3], 0.4 µM; in the experiment with Enterovirus C [4], 0.03 µM; in experiment [5] it was 0.819 µM.

Regarding `Cc1ncnc2c1ncn2[C@@H]1O[C@H](COP(=O)(O)OP(=O)(O)OP(=O)(O)O)[C@@H](O)[C@H]1O`, in [9], the Kd is 170 µM. Besides, the Activity in the experiment with Enterovirus C [10] came to 40%. Besides, in the experiment on Enterovirus C [11], the result was Active. Besides, the outcome in the experiment on Enterovirus C [12] was inactive.

As to `Cc1ccnc2c1ncn2[C@@H]1O[C@H](CO)[C@@H](O)[C@H]1O`, the IC50 with dengue virus type 2 [1] was above 10 µM; in experiment [2], above 100 µM; in [3] it was above 10 µM; in the experiment with Enterovirus C [4], above 10 µM; in experiment [5], above 100 µM.

As to `Cc1ncnc2c1ccn2[C@@H]1O[C@H](COP(=O)(O)OP(=O)(O)OP(=O)(O)O)[C@@H](O)[C@H]1O`, the Kd in experiment [9] is 120 µM. Further, the Activity in the experiment on Enterovirus C [10] is 60%. In the experiment with Enterovirus C [11], the result was Active. Moreover, in the experiment on Enterovirus C [12], the outcome was inactive.

For the compound `Cc1ncnc2c1ncn2[C@@H]1O[C@H](CO)[C@@H](O)[C@H]1O`, the IC50 stood at 5.46 µM with dengue virus type 2 [1]; 17.7 µM in [2]; 2.2 µM in experiment [3]; 1.01 µM in the experiment on Enterovirus C [4]; 6.68 µM in [5].
